How the values were obtained:
Settings in all cases: stereoisomer not certain
[1] = molecular target: T1, OR2B11 (Homo sapiens) (UniProt Q5JQS5)
T1 sequence (whole entry): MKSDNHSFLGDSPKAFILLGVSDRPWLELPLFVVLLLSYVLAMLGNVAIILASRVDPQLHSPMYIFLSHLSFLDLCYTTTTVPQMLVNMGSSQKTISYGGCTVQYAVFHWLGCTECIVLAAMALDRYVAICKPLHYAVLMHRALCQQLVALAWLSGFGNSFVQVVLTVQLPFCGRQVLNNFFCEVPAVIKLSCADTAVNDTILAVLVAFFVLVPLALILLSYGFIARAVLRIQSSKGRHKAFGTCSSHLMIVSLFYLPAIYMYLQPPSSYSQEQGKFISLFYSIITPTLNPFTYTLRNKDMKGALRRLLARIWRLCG
Method in brief: (§1)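 Each entry records the cell line, G-protein, co-transfected protein and tags used. Methods varied with the source, often transient luciferase assays in mammalian cell lines. A receptor–molecule pair is called responsive (active) if the original authors judged its signal statistically different from baseline and non-responsive (inactive) otherwise.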

[2] = molecular target: T2, OR2AE1 (Homo sapiens) (UniProt Q8NHA4)
T2 sequence (whole entry): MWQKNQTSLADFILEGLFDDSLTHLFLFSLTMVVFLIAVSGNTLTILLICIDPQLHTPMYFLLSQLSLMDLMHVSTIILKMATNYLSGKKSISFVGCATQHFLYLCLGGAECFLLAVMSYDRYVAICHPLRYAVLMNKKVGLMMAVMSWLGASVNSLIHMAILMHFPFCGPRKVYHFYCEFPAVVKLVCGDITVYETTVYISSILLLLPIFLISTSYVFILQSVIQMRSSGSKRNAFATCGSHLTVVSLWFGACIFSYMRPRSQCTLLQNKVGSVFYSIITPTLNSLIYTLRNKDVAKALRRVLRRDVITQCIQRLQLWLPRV
Method in brief: as §1

[3] = molecular target: T3, OR2AG1 (Homo sapiens) (UniProt Q9H205)
T3 sequence (whole entry): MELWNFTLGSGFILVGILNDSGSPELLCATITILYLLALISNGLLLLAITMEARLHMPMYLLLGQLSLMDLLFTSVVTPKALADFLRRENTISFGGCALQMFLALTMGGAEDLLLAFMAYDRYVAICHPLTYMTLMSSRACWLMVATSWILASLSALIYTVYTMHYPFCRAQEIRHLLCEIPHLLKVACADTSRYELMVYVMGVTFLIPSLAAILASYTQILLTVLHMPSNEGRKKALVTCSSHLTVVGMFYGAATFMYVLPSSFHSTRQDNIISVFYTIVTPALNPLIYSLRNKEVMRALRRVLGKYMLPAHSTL
Method in brief: as §1

[4] = molecular target: T4, OR2AG2 (Homo sapiens) (UniProt A6NM03)
T4 sequence (whole entry): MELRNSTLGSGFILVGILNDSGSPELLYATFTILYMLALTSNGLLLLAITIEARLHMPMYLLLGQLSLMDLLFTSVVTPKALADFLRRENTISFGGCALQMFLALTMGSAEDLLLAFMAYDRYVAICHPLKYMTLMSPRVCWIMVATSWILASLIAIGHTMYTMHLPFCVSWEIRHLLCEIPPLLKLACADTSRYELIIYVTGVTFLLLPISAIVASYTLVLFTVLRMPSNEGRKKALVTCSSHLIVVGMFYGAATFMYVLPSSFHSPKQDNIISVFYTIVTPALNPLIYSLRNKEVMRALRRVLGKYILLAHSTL
Method in brief: as §1

[5] = molecular target: T5, OR2AJ1 (Homo sapiens) (UniProt Q8NGZ0)
T5 sequence (whole entry): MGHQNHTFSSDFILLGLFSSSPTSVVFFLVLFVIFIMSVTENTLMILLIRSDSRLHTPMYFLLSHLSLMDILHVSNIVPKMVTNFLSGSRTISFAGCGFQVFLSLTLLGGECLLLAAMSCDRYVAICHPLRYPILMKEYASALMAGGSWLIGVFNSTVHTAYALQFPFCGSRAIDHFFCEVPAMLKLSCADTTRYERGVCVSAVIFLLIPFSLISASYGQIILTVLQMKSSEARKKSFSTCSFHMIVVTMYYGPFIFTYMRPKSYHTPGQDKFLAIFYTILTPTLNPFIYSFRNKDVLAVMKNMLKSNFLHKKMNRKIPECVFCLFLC
Method in brief: as §1

[6] = molecular target: T6, OR2AK2 (Homo sapiens) (UniProt Q8NG84)
T6 sequence (whole entry): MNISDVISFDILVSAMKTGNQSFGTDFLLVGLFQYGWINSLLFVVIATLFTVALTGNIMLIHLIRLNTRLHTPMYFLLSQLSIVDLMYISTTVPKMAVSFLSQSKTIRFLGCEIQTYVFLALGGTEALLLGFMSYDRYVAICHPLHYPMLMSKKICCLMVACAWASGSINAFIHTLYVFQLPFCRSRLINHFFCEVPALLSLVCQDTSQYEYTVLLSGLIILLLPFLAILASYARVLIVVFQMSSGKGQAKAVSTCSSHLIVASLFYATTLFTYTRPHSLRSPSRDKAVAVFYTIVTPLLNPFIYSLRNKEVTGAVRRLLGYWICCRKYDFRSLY
Method in brief: as §1

[7] = molecular target: T7, OR2AP1 (Homo sapiens) (UniProt Q8NGE2)
T7 sequence (whole entry): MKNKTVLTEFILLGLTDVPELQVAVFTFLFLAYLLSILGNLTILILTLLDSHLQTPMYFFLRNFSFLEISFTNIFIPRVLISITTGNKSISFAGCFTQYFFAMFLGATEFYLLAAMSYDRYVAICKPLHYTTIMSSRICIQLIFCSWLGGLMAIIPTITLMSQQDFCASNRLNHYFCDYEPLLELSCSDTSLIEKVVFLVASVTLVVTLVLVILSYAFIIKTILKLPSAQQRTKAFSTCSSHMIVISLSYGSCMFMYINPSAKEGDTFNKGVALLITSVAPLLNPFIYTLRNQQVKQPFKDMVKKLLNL
Method in brief: as §1

[8] = molecular target: T8, OR2AT4 (Homo sapiens) (UniProt A6NND4)
T8 sequence (whole entry): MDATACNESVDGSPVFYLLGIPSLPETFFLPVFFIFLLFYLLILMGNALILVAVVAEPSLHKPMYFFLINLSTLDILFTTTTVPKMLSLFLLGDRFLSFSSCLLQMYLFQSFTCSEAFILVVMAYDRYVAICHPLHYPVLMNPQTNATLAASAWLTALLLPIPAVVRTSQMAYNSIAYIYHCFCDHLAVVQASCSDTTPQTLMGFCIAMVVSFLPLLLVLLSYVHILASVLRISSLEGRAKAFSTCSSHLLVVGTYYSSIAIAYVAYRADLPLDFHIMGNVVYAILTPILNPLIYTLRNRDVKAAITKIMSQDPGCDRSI
Method in brief: as §1

[9] = molecular target: T9, OR2B2 (Homo sapiens) (UniProt Q9GZK3)
T9 sequence (whole entry): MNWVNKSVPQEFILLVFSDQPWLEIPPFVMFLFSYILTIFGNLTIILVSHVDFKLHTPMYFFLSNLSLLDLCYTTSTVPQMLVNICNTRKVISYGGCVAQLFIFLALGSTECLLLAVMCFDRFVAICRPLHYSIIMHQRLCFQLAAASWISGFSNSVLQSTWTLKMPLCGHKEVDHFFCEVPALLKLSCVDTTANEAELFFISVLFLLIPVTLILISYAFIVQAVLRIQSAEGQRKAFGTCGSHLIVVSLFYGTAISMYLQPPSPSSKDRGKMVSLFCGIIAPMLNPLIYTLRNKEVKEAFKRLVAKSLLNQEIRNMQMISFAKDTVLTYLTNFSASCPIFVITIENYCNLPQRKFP
Method in brief: as §1

[10] = system: T10, OR2A7
T10 sequence (whole entry): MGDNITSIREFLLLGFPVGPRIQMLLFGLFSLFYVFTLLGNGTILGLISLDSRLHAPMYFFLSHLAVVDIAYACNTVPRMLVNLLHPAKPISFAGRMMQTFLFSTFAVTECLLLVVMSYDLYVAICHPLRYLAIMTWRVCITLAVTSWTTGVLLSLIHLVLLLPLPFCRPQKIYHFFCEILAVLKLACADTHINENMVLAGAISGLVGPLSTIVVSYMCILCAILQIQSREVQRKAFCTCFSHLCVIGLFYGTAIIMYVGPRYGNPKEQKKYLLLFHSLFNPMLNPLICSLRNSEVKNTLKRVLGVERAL
Method in brief: as §1

| Structure (SMILES) | odorant receptor agonist call [1] | odorant receptor agonist call [2] | odorant receptor agonist call [3] | odorant receptor agonist call [4] | odorant receptor agonist call [5] | odorant receptor agonist call [6] | odorant receptor agonist call [7] | odorant receptor agonist call [8] | odorant receptor agonist call [9] | odorant receptor agonist call [10] |
| --- | --- | --- | --- | --- | --- | --- | --- | --- | --- | --- |
| c1coc(CSSCc2ccco2)c1 | active |  |  |  |  |  |  |  |  |  |
| CCCCCC(S)C(C)CO (stereo not drawn) | inactive | inactive | inactive | inactive | inactive | active | inactive | inactive | active |  |
| CC1=NC(C)C(C)S1 (stereo not drawn) | inactive | inactive | inactive | inactive |  | inactive | inactive | inactive | inactive | inactive |
| CC(C)C1OC(C)(C)OCC1(C)C (stereo not drawn) |  |  | inactive |  |  |  |  |  |  |  |
| CCC(S)C(C)CO (stereo not drawn) | inactive | inactive | inactive | inactive | inactive | inactive | inactive | inactive | inactive |  |
| CCC1OC(C)=C(O)C1=O (stereo not drawn) | inactive | inactive | inactive | inactive |  | inactive | inactive | inactive | inactive | inactive |
| CCCCCC(=O)C(C)C(C)=O (stereo not drawn) | inactive | inactive | inactive | inactive | inactive | inactive | inactive | inactive | inactive |  |
| CC(=O)c1c(C)c([N+](=O)[O-])c(C(C)(C)C)c([N+](=O)[O-])c1C | inactive | inactive | inactive | inactive | inactive | inactive | inactive | inactive | inactive |  |
| CCC1OC(=O)C(O)=C1C (stereo not drawn) | inactive | inactive | inactive | inactive |  | inactive | inactive | inactive | inactive | inactive |
| CC1=C(O)C(=O)C(C)O1 (stereo not drawn) | inactive | inactive | inactive | inactive |  | inactive | inactive | inactive | inactive | inactive |
| C1CCC(SSC2CCCCC2)CC1 | active |  |  |  |  |  |  |  |  |  |
| CC1CCCCCCCCCCCCC(=O)C1 (stereo not drawn) | inactive | inactive | inactive | inactive | inactive | inactive | inactive | inactive | inactive |  |
| CCCC(S)CCOC(C)=O (stereo not drawn) | inactive | inactive | inactive | inactive |  | inactive | inactive | inactive | inactive | inactive |
| CCCCCOC(=O)CCC |  |  | inactive |  |  |  |  |  |  |  |
| CC(CO)CS (stereo not drawn) | inactive | inactive | inactive | inactive | inactive | inactive | inactive | inactive | inactive |  |
| CCCCC(S)C(C)CO (stereo not drawn) | inactive | inactive | inactive | inactive | inactive | inactive | inactive | inactive | inactive |  |
| CC1=C(O)C(=O)OC1C (stereo not drawn) | inactive | inactive | inactive | inactive |  | inactive | inactive | inactive | inactive | inactive |
| c1ccc2ncccc2c1 | active |  |  |  |  |  |  |  |  |  |
| CCCC(C)C1OCC(C)(CCC)CO1 (stereo not drawn) |  |  | inactive |  |  |  |  |  |  |  |
| CCCCCCC=CCCC=O | inactive | inactive | inactive | inactive | inactive | inactive | inactive | inactive | inactive | inactive |
| O=c1ccc2ccccc2o1 | active |  |  |  |  |  |  |  |  |  |
| Cc1cnc(C)c(C)n1 | inactive | inactive | inactive | inactive |  | inactive | inactive | inactive | inactive | inactive |
